In the library only some 3.1% were active in any assay of this set; here they are far more common.
Yeast life ext: compounds extending yeast replicative lifespan, primary screen, S. cerevisiae, OD615. S. cerevisiae growth with nicotinamide; deaD strain in restrictive glucose medium. inhibition of the nicotinamide effect, % at 10 µM. 0.68% of 130,000 active. AID 775, 2007;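 active = inhibition above a set limit, placed 3 SD over the median of all compounds, cut at about 26% in these data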;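 also: 0% = nicotinamide-treated wells and 100% = cells grown without nicotinamide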
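Test system – modified budding yeast, DeaD strain · Compound – single dose 10 µM compound, 0.25% DMSO · Times – culture preincubation 4 h, compound exposure 48 h, both 30 °C · Detection – optical density (absorbance) at 615 nm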
Insulin prom inh: inhibitors of insulin promoter-driven GFP, primary screen, imaging, TRM-6 cells, eGFP reporter, cell count. reporter expression induced with tamoxifen. inhibition, % at 2 µM. 0.9% of 130,000 active;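 active = inhibition above the mean plus 3 SD, with well images judged a real hit on visual review, cut at about 60% in these data, passing the limit was not always enough; inconclusive = inhibition over the cutoff but images rejected on review; inactive = inhibition not above the cutoff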
Insulin prom up: insulin promoter activators in MIN6 cells, imaging, high-content screening, mouse beta cells | MIN6 insulin promoter-GFP reporter; stronger effect = higher value | 0.3% of 190,000 active | AID 1625, 2009 | z-score at 5 µM;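 active = z-score above 3 at 5 µM with at least 500 cells counted in the well; inconclusive = wells under 500 cells, flagged as cytotoxic or low count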
RAM inhibit: inhibitors of the yeast RAM network, primary screen, dse1pr::URA3 reporter, 5-FOA selection | AID 868, 2007 | inhibition, % at 50 µM | 1.8% of 190,000 active | S. cerevisiae dse1pr::URA3 reporter, 5-FOA growth OD615, 2 d; analog-sensitive cbk1-as2 kinase mutant strain;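 active = inhibition above a set limit, 3 SD over mean compound inhibition, cut at about 8.4% in these data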;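 also: 0% = DMSO-only wells with no growth and 100% = 10 µM 1-NA-PP1 full growth; inhibition rescues growth on 5-FOA so higher OD means more RAM inhibition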
BB579 growth dn: growth inhibitors of yeast BB579 in restrictive medium, primary screen, yeast lifespan-shortening project, S. cerevisiae | AID 804, 2007 | 0.51% of 140,000 active | inhibition, % at 10 µM | OD615, 48 h;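 active = inhibition above a set limit, 3 SD over the mean compound inhibition, cut at about 44% in these data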
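Test system: Saccharomyces cerevisiae DeaD strain BB579, replicative lifespan model yeast | Buffer or medium: Restrictive CSMM-D medium | Doses: One dose, 10 µM compound with 0.25% DMSO | Incubation: 48 h exposure, 30 °C | Detection: Culture absorbance at 615 nm | Control set: Amphotericin B at 10 µg/mL as positive control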
Starred values were filed as active, the others as inactive; ? = inconclusive; nt = no result shown.

SMILES | Yeast life ext | Insulin prom inh | Insulin prom up | RAM inhibit | BB579 growth dn
O=C(CCN1C(=O)/C(=C/c2ccccc2)SC1=S)NNC(=O)c1cccnc1 | -1 | nt | -0.44 | 9.6* | -34
CN1CCN(S(=O)(=O)c2cc([N+](=O)[O-])ccc2Cl)CC1 | nt | nt | 0.11 | 0 | nt
Cc1cccc(/N=C/c2c(O)ccc3oc4c(c23)CCCC4)n1 | 31* | -36 | 0.05 | 1 | -15
Cc1nccn1-c1ccc(C(F)(F)F)cc1[N+](=O)[O-] | nt | 73* | -0.32 | -1 | nt
CC(C)(Oc1ccc(Cl)cc1)C(=O)N/N=C/c1cn[nH]c1-c1ccccc1 | -9 | -41 | 0.05 | 2 | -27
CCCCOC(=O)c1ccc(NC(=O)CSC2=Nc3ccccc3C3CC=NN23)cc1 (configuration not stated) | -12 | nt | nt | 8.4* | -21
O=C(Cn1nc2n(c1=O)-c1ccccc1SC2)N/N=C/c1cccs1 | nt | nt | -0.16 | nt | nt
C/C(Cc1ccccc1)=N\NC(=O)CNC(=O)/C=C\c1ccccc1 | nt | nt | 0.24 | nt | nt
O=S(=O)(Nc1ccc(-n2cccc2)cc1)c1ccc(Cl)cc1Cl | -26 | 50 | -0.32 | 3 | 74*
O=C(NCC1CCCO1)C(c1cccs1)N(Cc1ccccc1)C(=O)c1ccc(-c2ccccc2)[nH]1 (configuration not stated) | 2 | -7 | 0.69 | 10* | -35
CCn1c(O)c(C2=c3ccccc3=NC2=O)c2cc(Br)ccc21 | nt | nt | 0.18 | 4 | nt
CCOc1ccc(C(c2c(C)[nH][nH]c2=O)c2c(C)[nH][nH]c2=O)cc1OC | -4 | 39 | 0.54 | 0 | -7
O=C(O)c1cc2c(ccc3ccccc32)oc1=O | -11 | -193 | 0.17 | -1 | 67*
CC1CCCC(NC(=O)COC(=O)CCc2ccccc2)C1C (configuration not stated) | nt | 41 | -0.18 | 0 | nt
CCCCn1c(SCC(=O)Nc2nccs2)nc2ccccc2c1=O | -19 | 17 | nt | 3 | -58
CCCOc1ccc(/C=N/Nc2cccc([N+](=O)[O-])c2)c(O)c1 | -1 | nt | nt | 8.9* | -65
Cn1cnc([N+](=O)[O-])c1Sc1ncccc1N | -10 | -10 | -0.15 | 2 | -19
COc1ccc(NC(=O)CSc2nnc(COc3ccccc3)n2Cc2ccco2)cc1OC | -8 | -71 | 1.4 | 9.9* | -72
CC/C(C)=N/Nc1cccc([N+](=O)[O-])c1 | -9 | nt | -0.34 | 0 | 98*
CC(NC(N)=O)C(=O)Nc1ccc(Cl)c(S(=O)(=O)Nc2ccc(Br)cc2)c1 (configuration not stated) | nt | -64 | 0.29 | 2 | nt
CCOc1cc(C(=O)N(C)Cc2cc3ccccc3[nH]c2=O)cc(OCC)c1OCC | -9 | -16 | -0.11 | 8.8* | -10
OCCN(CCO)CC(O)COc1ccc(C23CC4CC(CC(C4)C2)C3)cc1 (configuration not stated) | -10 | 21 | -0.14 | -2 | 46*
Cc1cccc(C(=O)O/N=C/c2c(N3CCOCC3)n(C)c3ccccc23)c1 | -20 | nt | -0.63 | 3 | 53*
CC(=O)Nc1ccc(-c2nnc(SCc3c(C)cc(C)cc3C)n2C)cc1 | -3 | nt | 0.23 | 8.5* | -3
COc1ccc2sc(NC(C)=O)nc2c1 | -20 | 79* | -0.51 | 1 | -29
SMILES | Yeast life ext | Insulin prom inh | Insulin prom up | RAM inhibit | BB579 growth dn
CC1(C)CC(=O)c2c(O)cc(OCc3ccc(Br)cc3)cc2O1 | -3 | -23 | 0.29 | 8.7* | -45
CCOc1ccccc1NC(=O)C(OC(=O)c1ccccc1O)c1ccccc1 (configuration not stated) | 1 | -50 | 0.28 | 8.9* | -49
O=C(NCc1ccc(F)cc1)C(=O)NCC1OCCN1C(=O)c1cccs1 (configuration not stated) | 3 | nt | -0.21 | 3 | -21
Cc1ccc(OCCSCc2nnc(NC(=O)Nc3cccc(Cl)c3)s2)cc1 | 6 | -31 | -0.53 | 8.4* | -4
O=C(NC1C=CS(=O)(=O)C1)c1sc2ccccc2c1Cl (configuration not stated) | -5 | -162 | 3.9* | 1 | -17
COc1cc(Nc2ccc(C(=O)O)cc2[N+](=O)[O-])cc(OC)c1 | 7 | 7 | 0.27 | 10* | -72
COCC(C)n1c(C)cc(C(=O)Cn2c(=O)oc3ccccc32)c1C (configuration not stated) | 4 | 79* | -0.55 | 0 | -62
COc1nccnc1NS(=O)(=O)c1ccc(NC(=S)NC(=O)/C=C/c2ccc(F)cc2)cc1 | 10 | 25 | 0.91 | 11* | -50
CCOC(=O)C1(Cc2cccc(F)c2)CCN(C(=O)c2ccoc2C)CC1 | nt | nt | -0.52 | 2 | nt
NC(=O)c1nn(CC(=O)Nc2ccc3c(c2)OCO3)cc1[N+](=O)[O-] | nt | -136 | -0.42 | 1 | nt
CCOC(=O)CSc1nc(-c2ccccc2)nc2c1oc1ccccc12 | -12 | 10 | -0.41 | 8 | -48
CC(=C1C(=O)c2ccccc2C1=O)N1CCN(CCN=CC2=C(O)CC(C)(C)CC2=O)CC1 | 34* | -13 | 0.06 | -2 | -19
O=S(=O)(Nc1ccc(-c2nc3cccnc3s2)cc1)c1ccccc1F | nt | nt | 0.94 | nt | nt
COc1cc(/C=C2\SC(=S)N(CC(=O)Nc3ccccn3)C2=O)cc(OC)c1OC | -4 | nt | -0.11 | 6 | -38
CC(Nc1ccc(Br)cn1)c1cc(Cl)ccc1O (configuration not stated) | 3 | 29 | 0.33 | 1 | 60*
Cc1ccc(N2C(=O)C3C(C2=O)N2C(c4cccs4)C4C(=O)N(c5ccc(C)cc5)C(=O)C4N2C3c2cccs2)cc1 (configuration not stated) | 1 | nt | 0.46 | 8.6* | -11
COc1ccc(-n2nnc3c(SCC(=O)NCC4CCCO4)ncnc32)cc1 (configuration not stated) | -11 | -43 | 0.01 | 1 | -4
COC(=O)C/C=C/[C@@H](C)[C@@H](/C=N/O[C@@H](C)c1cn([C@H](CO)Cc2ccccc2)nn1)NS(=O)(=O)c1ccc(C)cc1 | 2 | 0 | -0.48 | 0 | -1
CC(C)NC(=S)N/N=C/c1sc(N2CCCCC2)nc1-c1cccs1 | -5 | -18 | 1.1 | 1 | -21
CC(C)Oc1ccc(CCN=C(N)N=C(N)N)cc1Cl | nt | -20 | 0.56 | 0 | nt
Cc1ccc(N2NC(C)(c3cccs3)NC2=S)cc1 (configuration not stated) | -10 | 0 | -0.72 | -1 | 98*
Cc1nn(-c2ccccc2)c(Cl)c1/C=C1\SC(=S)N(CCCCCC(=O)O)C1=O | nt | nt | 0.47 | nt | nt
COc1ccc(CC(=O)OCC(=O)NCc2ccc(Cl)cc2)cc1 | nt | nt | -0.19 | 0 | nt
C/C(=N\S(=O)(=O)c1ccc(C)cc1)Nc1cc(C(C)C)c(O)cc1C | -3 | 38 | 0.05 | 1 | -2
CNS(=O)(=O)c1ccc(NC(=O)C2c3ccccc3Oc3ccccc32)cc1 | 3 | 14 | 0.07 | 3 | -18
SMILES | Yeast life ext | Insulin prom inh | Insulin prom up | RAM inhibit | BB579 growth dn
Cc1c(C(=O)N2CCN(c3ccccn3)CC2)oc2ccccc12 | -10 | 14 | 0.73 | 1 | -50
Cc1ccc2nc(-c3ccc(NS(=O)(=O)c4ccc(F)c(F)c4)cc3)sc2c1 | -7 | 24 | nt | 5 | 68*
CC(C)c1ccccc1NC(=S)N1CCN(S(=O)(=O)c2cccs2)CC1 | nt | nt | -0.59 | 3 | nt
C/C=C(/C)C(=O)OC(C)(C)[C@@H]1Cc2c(ccc3ccc(=O)oc23)O1 | 10 | 14 | 0.35 | 2 | -36
CN(c1ccc(C(=O)NCCSC(C)(C)C)cc1)S(=O)(=O)c1ccccc1 | nt | 0 | nt | 1 | nt
CC(C(=O)Nc1cc([N+](=O)[O-])ccc1Cl)N1CCN(c2ccc(O)cc2)CC1 (configuration not stated) | -3 | 72* | -1.4 | 2 | -53
